# Target: Adenosine receptor A2a (Homo sapiens, UniProt P29274)
# Assay: Displacement of [3H]NECA from human adenosine A2A receptor in stably transfected CHO cells
# Assay type: cell-based
# How it was run: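 Radioligand displacement of specific [³H]NECA binding to human recombinant A2A receptor stably expressed in CHO cells; affinity given as Ki (nM).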
# Sequence of Adenosine receptor A2a (P29274 whole entry): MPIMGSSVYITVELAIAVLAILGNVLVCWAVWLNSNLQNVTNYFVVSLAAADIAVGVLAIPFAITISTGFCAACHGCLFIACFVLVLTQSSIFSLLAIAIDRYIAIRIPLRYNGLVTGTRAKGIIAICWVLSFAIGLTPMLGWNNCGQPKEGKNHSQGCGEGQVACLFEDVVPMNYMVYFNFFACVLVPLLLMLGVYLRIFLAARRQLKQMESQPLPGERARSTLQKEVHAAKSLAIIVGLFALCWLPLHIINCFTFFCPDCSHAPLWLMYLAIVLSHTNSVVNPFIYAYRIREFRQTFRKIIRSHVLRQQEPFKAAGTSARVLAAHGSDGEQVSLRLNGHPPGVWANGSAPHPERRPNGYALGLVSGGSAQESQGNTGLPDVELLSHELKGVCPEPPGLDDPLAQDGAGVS
row,SMILES,Ki [µM]
1,Nc1nc(NC(=O)/C=C/c2ccccc2)nc2c1ncn2[C@@H]1O[C@H](CO)[C@@H](O)[C@H]1O,4.1
2,Nc1nc(NC(=O)C2CCCCC2)nc2c1ncn2[C@@H]1O[C@H](CO)[C@@H](O)[C@H]1O,1.78
3,CCNC(=O)[C@H]1O[C@@H](n2cnc3c(N)nc(NC(=O)CCC4CCCC4)nc32)[C@H](O)[C@@H]1O,10.8
4,O=C(CCc1ccccc1)Nc1nc(NC2CCCC2)c2ncn([C@@H]3O[C@H](CO)[C@@H](O)[C@H]3O)c2n1,5.66
5,Nc1nc(NC(=O)CCC2CCCC2)nc2c1ncn2[C@@H]1O[C@H](CO)[C@@H](O)[C@H]1O,2
6,Nc1nc(NC(=O)CCc2ccccc2)nc2c1ncn2[C@@H]1O[C@H](CO)[C@@H](O)[C@H]1O,4.57
7,CCNc1nc(NC(=O)CC2CCCCC2)nc2c1ncn2[C@@H]1O[C@H](CO)[C@@H](O)[C@H]1O,7.75
8,Nc1nc(NC(=O)CC2CCCCC2)nc2c1ncn2[C@@H]1O[C@H](CO)[C@@H](O)[C@H]1O,2.41
9,Nc1nc(NC(=O)CCCC2CCCCC2)nc2c1ncn2[C@@H]1O[C@H](CO)[C@@H](O)[C@H]1O,1.94
10,O=C(CCC1CCCC1)Nc1nc(NC2CCCC2)c2ncn([C@@H]3O[C@H](CO)[C@@H](O)[C@H]3O)c2n1,2.18

# Target: Adenosine receptors; A1 & A3 (Homo sapiens) (UniProt P30542+P0DMS8)
# Assay: Ratio of binding affinity for adenosine A3 receptor to adenosine A1 receptor
# Assay type: protein assay
row,SMILES,Ratio
1,Nc1nc(NC(=O)/C=C/c2ccccc2)nc2c1ncn2[C@@H]1O[C@H](CO)[C@@H](O)[C@H]1O,13
2,Nc1nc(NC(=O)C2CCCCC2)nc2c1ncn2[C@@H]1O[C@H](CO)[C@@H](O)[C@H]1O,1.7
3,CCNC(=O)[C@H]1O[C@@H](n2cnc3c(N)nc(NC(=O)CCC4CCCC4)nc32)[C@H](O)[C@@H]1O,0.2
4,O=C(CCc1ccccc1)Nc1nc(NC2CCCC2)c2ncn([C@@H]3O[C@H](CO)[C@@H](O)[C@H]3O)c2n1,60
5,Nc1nc(NC(=O)CCC2CCCC2)nc2c1ncn2[C@@H]1O[C@H](CO)[C@@H](O)[C@H]1O,4
6,Nc1nc(NC(=O)CCc2ccccc2)nc2c1ncn2[C@@H]1O[C@H](CO)[C@@H](O)[C@H]1O,6
7,CCNc1nc(NC(=O)CC2CCCCC2)nc2c1ncn2[C@@H]1O[C@H](CO)[C@@H](O)[C@H]1O,0.9
8,Nc1nc(NC(=O)CC2CCCCC2)nc2c1ncn2[C@@H]1O[C@H](CO)[C@@H](O)[C@H]1O,4
9,Nc1nc(NC(=O)CCCC2CCCCC2)nc2c1ncn2[C@@H]1O[C@H](CO)[C@@H](O)[C@H]1O,1.4
10,O=C(CCC1CCCC1)Nc1nc(NC2CCCC2)c2ncn([C@@H]3O[C@H](CO)[C@@H](O)[C@H]3O)c2n1,44

# Target: T1, Adenosine receptor A1 (Homo sapiens, UniProt P30542)
# T1 sequence (P30542 whole entry): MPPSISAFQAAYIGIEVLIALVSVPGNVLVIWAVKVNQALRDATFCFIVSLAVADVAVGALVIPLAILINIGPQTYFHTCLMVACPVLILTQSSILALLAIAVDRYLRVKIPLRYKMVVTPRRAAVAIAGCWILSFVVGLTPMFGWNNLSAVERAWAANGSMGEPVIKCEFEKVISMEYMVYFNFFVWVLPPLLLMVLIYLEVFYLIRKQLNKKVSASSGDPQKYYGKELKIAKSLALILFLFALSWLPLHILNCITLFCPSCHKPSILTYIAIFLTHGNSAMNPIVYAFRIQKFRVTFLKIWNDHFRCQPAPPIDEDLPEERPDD
# Assay: Displacement of [3H]CCPA from human adenosine A1 receptor expressed in CHO cells
# Assay type: cell-based
row,SMILES,Ki [µM]
1,Nc1nc(NC(=O)/C=C/c2ccccc2)nc2c1ncn2[C@@H]1O[C@H](CO)[C@@H](O)[C@H]1O,0.0707
2,Nc1nc(NC(=O)C2CCCCC2)nc2c1ncn2[C@@H]1O[C@H](CO)[C@@H](O)[C@H]1O,1.62
3,CCNC(=O)[C@H]1O[C@@H](n2cnc3c(N)nc(NC(=O)CCC4CCCC4)nc32)[C@H](O)[C@@H]1O,5.45
4,O=C(CCc1ccccc1)Nc1nc(NC2CCCC2)c2ncn([C@@H]3O[C@H](CO)[C@@H](O)[C@H]3O)c2n1,0.0207
5,Nc1nc(NC(=O)CCC2CCCC2)nc2c1ncn2[C@@H]1O[C@H](CO)[C@@H](O)[C@H]1O,0.252
6,Nc1nc(NC(=O)CCc2ccccc2)nc2c1ncn2[C@@H]1O[C@H](CO)[C@@H](O)[C@H]1O,0.432
7,CCNc1nc(NC(=O)CC2CCCCC2)nc2c1ncn2[C@@H]1O[C@H](CO)[C@@H](O)[C@H]1O,0.207
8,Nc1nc(NC(=O)CC2CCCCC2)nc2c1ncn2[C@@H]1O[C@H](CO)[C@@H](O)[C@H]1O,0.342
9,Nc1nc(NC(=O)CCCC2CCCCC2)nc2c1ncn2[C@@H]1O[C@H](CO)[C@@H](O)[C@H]1O,0.733
10,O=C(CCC1CCCC1)Nc1nc(NC2CCCC2)c2ncn([C@@H]3O[C@H](CO)[C@@H](O)[C@H]3O)c2n1,0.0318

# Target: Adenosine receptors; A1 & A2a (Homo sapiens) (UniProt P30542+P29274)
# Sequence (P29274 whole entry, looked up, one chain of several): as the sequence (P29274 whole entry) above
# Assay: Ratio of binding affinity for adenosine A2A receptor to adenosine A1 receptor
# Assay type: protein assay
row,SMILES,Ratio
1,Nc1nc(NC(=O)/C=C/c2ccccc2)nc2c1ncn2[C@@H]1O[C@H](CO)[C@@H](O)[C@H]1O,58
2,Nc1nc(NC(=O)C2CCCCC2)nc2c1ncn2[C@@H]1O[C@H](CO)[C@@H](O)[C@H]1O,1.1
3,CCNC(=O)[C@H]1O[C@@H](n2cnc3c(N)nc(NC(=O)CCC4CCCC4)nc32)[C@H](O)[C@@H]1O,2
4,O=C(CCc1ccccc1)Nc1nc(NC2CCCC2)c2ncn([C@@H]3O[C@H](CO)[C@@H](O)[C@H]3O)c2n1,273
5,Nc1nc(NC(=O)CCC2CCCC2)nc2c1ncn2[C@@H]1O[C@H](CO)[C@@H](O)[C@H]1O,8
6,Nc1nc(NC(=O)CCc2ccccc2)nc2c1ncn2[C@@H]1O[C@H](CO)[C@@H](O)[C@H]1O,11
7,CCNc1nc(NC(=O)CC2CCCCC2)nc2c1ncn2[C@@H]1O[C@H](CO)[C@@H](O)[C@H]1O,37
8,Nc1nc(NC(=O)CC2CCCCC2)nc2c1ncn2[C@@H]1O[C@H](CO)[C@@H](O)[C@H]1O,7
9,Nc1nc(NC(=O)CCCC2CCCCC2)nc2c1ncn2[C@@H]1O[C@H](CO)[C@@H](O)[C@H]1O,3
10,O=C(CCC1CCCC1)Nc1nc(NC2CCCC2)c2ncn([C@@H]3O[C@H](CO)[C@@H](O)[C@H]3O)c2n1,69

# Target: T2, Adenosine receptor A2b (Homo sapiens) (UniProt P29275)
# T2 sequence (whole entry): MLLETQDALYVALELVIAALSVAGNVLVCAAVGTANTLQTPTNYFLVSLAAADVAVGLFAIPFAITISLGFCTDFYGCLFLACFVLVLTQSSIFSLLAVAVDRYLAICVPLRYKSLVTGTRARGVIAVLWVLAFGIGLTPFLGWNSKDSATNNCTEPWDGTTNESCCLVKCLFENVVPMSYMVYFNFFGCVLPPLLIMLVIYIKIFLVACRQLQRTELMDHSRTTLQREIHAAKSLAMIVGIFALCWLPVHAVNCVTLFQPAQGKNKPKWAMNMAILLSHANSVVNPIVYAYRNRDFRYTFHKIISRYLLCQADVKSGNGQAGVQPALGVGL
# Assay: Potency NECA-induced signal mediated by human A2B receptor in CHO cells at 100 uM
# Assay type: cell-based
# How it was run: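 Adenylyl cyclase activation measured in membranes from CHO cells stably transfected with human A2B receptor; test compounds at […], response expressed as percent of maximal NECA signal.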
row,SMILES,Potency [%]
1,OC[C@H]1O[C@@H](n2cnc3c(NC4CCCC4)nc(Cl)nc32)[C@H](O)[C@@H]1O,< 20
2,Nc1nc(NC(=O)/C=C/c2ccccc2)nc2c1ncn2[C@@H]1O[C@H](CO)[C@@H](O)[C@H]1O,< 20
3,Nc1nc(NC(=O)C2CCCCC2)nc2c1ncn2[C@@H]1O[C@H](CO)[C@@H](O)[C@H]1O,< 20
4,CCNC(=O)[C@H]1O[C@@H](n2cnc3c(N)nc(NC(=O)CCC4CCCC4)nc32)[C@H](O)[C@@H]1O,< 20
5,O=C(CCc1ccccc1)Nc1nc(NC2CCCC2)c2ncn([C@@H]3O[C@H](CO)[C@@H](O)[C@H]3O)c2n1,< 20
6,Nc1nc(NC(=O)CCC2CCCC2)nc2c1ncn2[C@@H]1O[C@H](CO)[C@@H](O)[C@H]1O,< 20
7,Nc1nc(NC(=O)CCc2ccccc2)nc2c1ncn2[C@@H]1O[C@H](CO)[C@@H](O)[C@H]1O,< 20
8,CCNc1nc(NC(=O)CC2CCCCC2)nc2c1ncn2[C@@H]1O[C@H](CO)[C@@H](O)[C@H]1O,< 20
9,Nc1nc(NC(=O)CC2CCCCC2)nc2c1ncn2[C@@H]1O[C@H](CO)[C@@H](O)[C@H]1O,< 20
10,Nc1nc(NC(=O)CCCC2CCCCC2)nc2c1ncn2[C@@H]1O[C@H](CO)[C@@H](O)[C@H]1O,< 20
11,O=C(CCC1CCCC1)Nc1nc(NC2CCCC2)c2ncn([C@@H]3O[C@H](CO)[C@@H](O)[C@H]3O)c2n1,< 20

# Target: T3, Adenosine receptor A3 (Homo sapiens, UniProt P0DMS8)
# T3 sequence (P0DMS8 whole entry): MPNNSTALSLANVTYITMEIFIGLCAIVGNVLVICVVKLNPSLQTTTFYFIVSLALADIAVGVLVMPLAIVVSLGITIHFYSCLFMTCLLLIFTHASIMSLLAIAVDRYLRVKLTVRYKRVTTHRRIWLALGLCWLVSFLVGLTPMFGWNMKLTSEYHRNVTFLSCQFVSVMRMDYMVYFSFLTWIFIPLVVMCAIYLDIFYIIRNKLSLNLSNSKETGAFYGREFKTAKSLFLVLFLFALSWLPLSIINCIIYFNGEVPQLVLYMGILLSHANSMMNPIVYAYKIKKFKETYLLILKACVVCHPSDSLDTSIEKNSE
# Assay: Displacement of [3H]NECA from human adenosine A3 receptor in stably transfected HEK cells
# Assay type: cell-based, HEK293
# How it was run: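 Competition for specific [³H]NECA binding at human recombinant A3 receptor stably transfected into HEK cells; Ki reported in nM.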
row,SMILES,Ki [µM]
1,Nc1nc(NC(=O)/C=C/c2ccccc2)nc2c1ncn2[C@@H]1O[C@H](CO)[C@@H](O)[C@H]1O,0.9
2,Nc1nc(NC(=O)C2CCCCC2)nc2c1ncn2[C@@H]1O[C@H](CO)[C@@H](O)[C@H]1O,2.76
3,CCNC(=O)[C@H]1O[C@@H](n2cnc3c(N)nc(NC(=O)CCC4CCCC4)nc32)[C@H](O)[C@@H]1O,1.01
4,O=C(CCc1ccccc1)Nc1nc(NC2CCCC2)c2ncn([C@@H]3O[C@H](CO)[C@@H](O)[C@H]3O)c2n1,1.25
5,Nc1nc(NC(=O)CCC2CCCC2)nc2c1ncn2[C@@H]1O[C@H](CO)[C@@H](O)[C@H]1O,1.04
6,Nc1nc(NC(=O)CCc2ccccc2)nc2c1ncn2[C@@H]1O[C@H](CO)[C@@H](O)[C@H]1O,2.71
7,CCNc1nc(NC(=O)CC2CCCCC2)nc2c1ncn2[C@@H]1O[C@H](CO)[C@@H](O)[C@H]1O,0.181
8,Nc1nc(NC(=O)CC2CCCCC2)nc2c1ncn2[C@@H]1O[C@H](CO)[C@@H](O)[C@H]1O,1.23
9,Nc1nc(NC(=O)CCCC2CCCCC2)nc2c1ncn2[C@@H]1O[C@H](CO)[C@@H](O)[C@H]1O,1.06
10,O=C(CCC1CCCC1)Nc1nc(NC2CCCC2)c2ncn([C@@H]3O[C@H](CO)[C@@H](O)[C@H]3O)c2n1,1.41

# — ChEMBL document CHEMBL1147632, “2-(N-acyl) and 2-N-acyl-N(6)-substituted analogues of adenosine and their affinity at the human adenosine receptors” (Bioorg Med Chem Lett, 2004)
